Legend:
[1] = Inhibition of DNA-PK in Chinese hamster DNA-PK proficient V3-YAC cells assessed as potentiation of ionizing radiation-induced cytotoxicity by measuring radiation LD90 at 0.5 umol/L preincubated for 1 hr followed by gamma-irradiation and measured after 16 hrs by crystal violet staining based assay; parameters: species or system Cricetulus griseus; settings: dose 0.5 µmol/L; time 17 hrs; condition cancer
Method in brief: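 Clonogenic assay in V3/V3-YAC cells. Cells were then reseeded in drug-free medium, and crystal violet colonies were counted after 10–14 days. LD90 is the radiation dose killing 90%. DMR90 is LD90 without inhibitor divided by LD90 with inhibitor.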

[2] = Inhibition of DNA-PK in Chinese hamster DNA-PK proficient V3-YAC cells assessed as potentiation of ionizing radiation-induced cytotoxicity by measuring fold change in radiation LD90 at 0.5 umol/L preincubated for 1 hr followed by gamma-irradiation and measured after 16 hrs by crystal violet staining based assay relative to radiation alone; parameters: species or system Cricetulus griseus; settings: dose 0.5 µmol/L; time 17 hrs; condition cancer
Method in brief: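 V3-YAC Chinese hamster ovary cells (human DNA-PKcs YAC, kept in 500 μg/mL G-418), RPMI 1640/10% FBS. Cells reseeded drug-free, colonies crystal violet stained after 10–14 days; LD90 ratio without/with inhibitor (DMR90).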

[3] = Cytotoxicity against Chinese hamster DNA-PK proficient V3-YAC cells assessed as cell survival at 0.5 umol/L measured after 16 hrs by crystal violet staining based assay relative to control; format: toxicity, Cricetulus griseus; settings: dose 0.5 µmol/L, read-out: Activity
Method in brief: (§1)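 Exponentially growing cells exposed 16 h to agent (0.5 or 1.0 μmol/L), with or without etoposide or doxorubicin, at 0.5% DMSO final; controls get DMSO alone. Cells are then trypsinized, reseeded at 100–100,000 per dish in drug-free medium and grown 10–14 days. Colonies stained with crystal violet and counted automatically.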

[4] = Cytotoxicity against Chinese hamster DNA-PK deficient V3 cells assessed as reduction in cell survival at 0.5 umol/L measured after 16 hrs in presence of etoposide by crystal violet staining based assay; format: toxicity, Cricetulus griseus; settings: v3, 16 h, 0.5 µM, dose 0.5 µmol/L; method in brief: as §1
[5] = Growth inhibition of human LoVo cells measured after 5 days by crystal violet staining based assay; format: toxicity, cell-based; settings: time 5 day
Method in brief: (§2)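 LoVo and SW620 cells in 96-well plates under 5-day continuous exposure to agent, and growth measured relative to control.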

[6] = Growth inhibition of human SW620 cells at 1 umol/L measured after 5 days by crystal violet staining based assay relative to control; format: toxicity, cell-based, SW-620; settings: dose 1 µmol/L, time 5 day, read-out: GI; method in brief: as §2
[7] = test system: SW-620; experiment: Cell cycle arrest in human SW620 cells assessed as reduction in S-phase cell population at 1 umol/L measured after 1 hr by propidium iodide staining based flow cytometry relative to control; format: toxicity; parameters: scale not given: the % may be the effect or the level left; settings: sw-620, 1 µM, dose 1 µmol/L
Method in brief: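 Asynchronous SW620 or LoVo cells, seeded 24 h earlier, given control or 1 μmol/L agent medium for 1 h before ionizing radiation, etoposide or doxorubicin, then incubated a further 16 h. Cells fixed in 70% ethanol, stained with propidium iodide (400 μg/mL) plus RNase (1 mg/mL), and analysed by 488 nm flow cytometry.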

[8] = Cmax in BALB/c mouse at 5 mg/kg, iv by HPLC analysis; format: ADME, organism-based; settings: in vivo
Method in brief: (§3)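 Female BALB/c mice dosed 5 mg/kg i.v. in 10% DMSO/10% cyclodextrin in saline, or 10 mg/kg i.p. or orally at 1 mg/mL in 40% PEG400/saline. Plasma taken at 5, 10, 15, 30, 60, 90, 120, 180, 240 and 360 min, three mice per time. Acetonitrile precipitation, C18 HPLC with UV detection at 329 nm against a plasma standard curve. Parameters derived from mean concentrations.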

[9] = AUClast in BALB/c mouse at 10 mg/kg, po by HPLC analysis; format: ADME, organism-based; settings: in vivo; method in brief: as §3
[10] = Clearance in BALB/c mouse at 10 mg/kg, po by HPLC analysis; format: ADME, organism-based; settings: in vivo; method in brief: as §3
[11] = AUClast in BALB/c mouse at 10 mg/kg, ip by HPLC analysis; format: ADME, organism-based; settings: in vivo; method in brief: as §3
[12] = AUCinfinity in BALB/c mouse at 10 mg/kg, ip by HPLC analysis; format: ADME, organism-based; settings: in vivo; method in brief: as §3
[13] = Bioavailability in BALB/c mouse at 10 mg/kg, ip by HPLC analysis; format: ADME, organism-based; settings: in vivo; method in brief: as §3
[14] = Ratio of drug level in brain to plasma of human SW620 cell xenografted athymic nude CD1 mouse at 10 mg/kg, ip measured after 30 mins by HPLC analysis; format: ADME, organism-based; settings: brain and plasma, read-out: BPR
Method in brief: (§4)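 Female CD-1 nu/nu mice bearing s.c. flank SW620 tumours (1×10^7 cells, ~650 mm³ at 10–14 days) given 10 mg/kg i.p. Tissues snap frozen, homogenised 1:3 in PBS. Acetonitrile precipitation, C18 HPLC with acetate pH 5/acetonitrile 75:25 mobile phase, UV 329 nm; tissue levels by method of addition. Tissue/plasma ratio, mean of three mice per time.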

[15] = Ratio of drug level in brain to plasma of human SW620 cell xenografted athymic nude CD1 mouse at 10 mg/kg, ip measured after 60 mins by HPLC analysis; format: ADME, organism-based; settings: brain and plasma, read-out: BPR; method in brief: as §4
[16] = Ratio of drug level in brain to plasma of human SW620 cell xenografted athymic nude CD1 mouse at 10 mg/kg, ip measured after 90 mins by HPLC analysis; format: ADME, organism-based; settings: brain and plasma, read-out: BPR; method in brief: as §4
[17] = Ratio of drug level in brain to plasma of human SW620 cell xenografted athymic nude CD1 mouse at 10 mg/kg, ip measured after 240 mins by HPLC analysis; format: ADME, organism-based; settings: brain and plasma, read-out: BPR; method in brief: as §4
[18] = Ratio of drug level in kidney to plasma of human SW620 cell xenografted athymic nude CD1 mouse at 10 mg/kg, ip measured after 90 mins by HPLC analysis; format: ADME, organism-based; method in brief: as §4
[19] = Ratio of drug level in kidney to plasma of human SW620 cell xenografted athymic nude CD1 mouse at 10 mg/kg, ip measured after 240 mins by HPLC analysis; format: ADME, organism-based; method in brief: as §4
[20] = Ratio of drug level in liver to plasma of human SW620 cell xenografted athymic nude CD1 mouse at 10 mg/kg, ip measured after 240 mins by HPLC analysis; format: ADME, organism-based; method in brief: as §4
[21] = Ratio of drug level in spleen to plasma of human SW620 cell xenografted athymic nude CD1 mouse at 10 mg/kg, ip measured after 30 mins by HPLC analysis; format: ADME, organism-based; method in brief: as §4
[22] = Ratio of drug level in spleen to plasma of human SW620 cell xenografted athymic nude CD1 mouse at 10 mg/kg, ip measured after 60 mins by HPLC analysis; format: ADME, organism-based; method in brief: as §4
[23] = target: T1, DNA-dependent protein kinase catalytic subunit (Homo sapiens, UniProt P78527); experiment: Inhibition of human HeLa cell nuclear extract purified DNA-PK using p53 peptide as substrate by ELISA
T1 sequence (P78527 whole entry): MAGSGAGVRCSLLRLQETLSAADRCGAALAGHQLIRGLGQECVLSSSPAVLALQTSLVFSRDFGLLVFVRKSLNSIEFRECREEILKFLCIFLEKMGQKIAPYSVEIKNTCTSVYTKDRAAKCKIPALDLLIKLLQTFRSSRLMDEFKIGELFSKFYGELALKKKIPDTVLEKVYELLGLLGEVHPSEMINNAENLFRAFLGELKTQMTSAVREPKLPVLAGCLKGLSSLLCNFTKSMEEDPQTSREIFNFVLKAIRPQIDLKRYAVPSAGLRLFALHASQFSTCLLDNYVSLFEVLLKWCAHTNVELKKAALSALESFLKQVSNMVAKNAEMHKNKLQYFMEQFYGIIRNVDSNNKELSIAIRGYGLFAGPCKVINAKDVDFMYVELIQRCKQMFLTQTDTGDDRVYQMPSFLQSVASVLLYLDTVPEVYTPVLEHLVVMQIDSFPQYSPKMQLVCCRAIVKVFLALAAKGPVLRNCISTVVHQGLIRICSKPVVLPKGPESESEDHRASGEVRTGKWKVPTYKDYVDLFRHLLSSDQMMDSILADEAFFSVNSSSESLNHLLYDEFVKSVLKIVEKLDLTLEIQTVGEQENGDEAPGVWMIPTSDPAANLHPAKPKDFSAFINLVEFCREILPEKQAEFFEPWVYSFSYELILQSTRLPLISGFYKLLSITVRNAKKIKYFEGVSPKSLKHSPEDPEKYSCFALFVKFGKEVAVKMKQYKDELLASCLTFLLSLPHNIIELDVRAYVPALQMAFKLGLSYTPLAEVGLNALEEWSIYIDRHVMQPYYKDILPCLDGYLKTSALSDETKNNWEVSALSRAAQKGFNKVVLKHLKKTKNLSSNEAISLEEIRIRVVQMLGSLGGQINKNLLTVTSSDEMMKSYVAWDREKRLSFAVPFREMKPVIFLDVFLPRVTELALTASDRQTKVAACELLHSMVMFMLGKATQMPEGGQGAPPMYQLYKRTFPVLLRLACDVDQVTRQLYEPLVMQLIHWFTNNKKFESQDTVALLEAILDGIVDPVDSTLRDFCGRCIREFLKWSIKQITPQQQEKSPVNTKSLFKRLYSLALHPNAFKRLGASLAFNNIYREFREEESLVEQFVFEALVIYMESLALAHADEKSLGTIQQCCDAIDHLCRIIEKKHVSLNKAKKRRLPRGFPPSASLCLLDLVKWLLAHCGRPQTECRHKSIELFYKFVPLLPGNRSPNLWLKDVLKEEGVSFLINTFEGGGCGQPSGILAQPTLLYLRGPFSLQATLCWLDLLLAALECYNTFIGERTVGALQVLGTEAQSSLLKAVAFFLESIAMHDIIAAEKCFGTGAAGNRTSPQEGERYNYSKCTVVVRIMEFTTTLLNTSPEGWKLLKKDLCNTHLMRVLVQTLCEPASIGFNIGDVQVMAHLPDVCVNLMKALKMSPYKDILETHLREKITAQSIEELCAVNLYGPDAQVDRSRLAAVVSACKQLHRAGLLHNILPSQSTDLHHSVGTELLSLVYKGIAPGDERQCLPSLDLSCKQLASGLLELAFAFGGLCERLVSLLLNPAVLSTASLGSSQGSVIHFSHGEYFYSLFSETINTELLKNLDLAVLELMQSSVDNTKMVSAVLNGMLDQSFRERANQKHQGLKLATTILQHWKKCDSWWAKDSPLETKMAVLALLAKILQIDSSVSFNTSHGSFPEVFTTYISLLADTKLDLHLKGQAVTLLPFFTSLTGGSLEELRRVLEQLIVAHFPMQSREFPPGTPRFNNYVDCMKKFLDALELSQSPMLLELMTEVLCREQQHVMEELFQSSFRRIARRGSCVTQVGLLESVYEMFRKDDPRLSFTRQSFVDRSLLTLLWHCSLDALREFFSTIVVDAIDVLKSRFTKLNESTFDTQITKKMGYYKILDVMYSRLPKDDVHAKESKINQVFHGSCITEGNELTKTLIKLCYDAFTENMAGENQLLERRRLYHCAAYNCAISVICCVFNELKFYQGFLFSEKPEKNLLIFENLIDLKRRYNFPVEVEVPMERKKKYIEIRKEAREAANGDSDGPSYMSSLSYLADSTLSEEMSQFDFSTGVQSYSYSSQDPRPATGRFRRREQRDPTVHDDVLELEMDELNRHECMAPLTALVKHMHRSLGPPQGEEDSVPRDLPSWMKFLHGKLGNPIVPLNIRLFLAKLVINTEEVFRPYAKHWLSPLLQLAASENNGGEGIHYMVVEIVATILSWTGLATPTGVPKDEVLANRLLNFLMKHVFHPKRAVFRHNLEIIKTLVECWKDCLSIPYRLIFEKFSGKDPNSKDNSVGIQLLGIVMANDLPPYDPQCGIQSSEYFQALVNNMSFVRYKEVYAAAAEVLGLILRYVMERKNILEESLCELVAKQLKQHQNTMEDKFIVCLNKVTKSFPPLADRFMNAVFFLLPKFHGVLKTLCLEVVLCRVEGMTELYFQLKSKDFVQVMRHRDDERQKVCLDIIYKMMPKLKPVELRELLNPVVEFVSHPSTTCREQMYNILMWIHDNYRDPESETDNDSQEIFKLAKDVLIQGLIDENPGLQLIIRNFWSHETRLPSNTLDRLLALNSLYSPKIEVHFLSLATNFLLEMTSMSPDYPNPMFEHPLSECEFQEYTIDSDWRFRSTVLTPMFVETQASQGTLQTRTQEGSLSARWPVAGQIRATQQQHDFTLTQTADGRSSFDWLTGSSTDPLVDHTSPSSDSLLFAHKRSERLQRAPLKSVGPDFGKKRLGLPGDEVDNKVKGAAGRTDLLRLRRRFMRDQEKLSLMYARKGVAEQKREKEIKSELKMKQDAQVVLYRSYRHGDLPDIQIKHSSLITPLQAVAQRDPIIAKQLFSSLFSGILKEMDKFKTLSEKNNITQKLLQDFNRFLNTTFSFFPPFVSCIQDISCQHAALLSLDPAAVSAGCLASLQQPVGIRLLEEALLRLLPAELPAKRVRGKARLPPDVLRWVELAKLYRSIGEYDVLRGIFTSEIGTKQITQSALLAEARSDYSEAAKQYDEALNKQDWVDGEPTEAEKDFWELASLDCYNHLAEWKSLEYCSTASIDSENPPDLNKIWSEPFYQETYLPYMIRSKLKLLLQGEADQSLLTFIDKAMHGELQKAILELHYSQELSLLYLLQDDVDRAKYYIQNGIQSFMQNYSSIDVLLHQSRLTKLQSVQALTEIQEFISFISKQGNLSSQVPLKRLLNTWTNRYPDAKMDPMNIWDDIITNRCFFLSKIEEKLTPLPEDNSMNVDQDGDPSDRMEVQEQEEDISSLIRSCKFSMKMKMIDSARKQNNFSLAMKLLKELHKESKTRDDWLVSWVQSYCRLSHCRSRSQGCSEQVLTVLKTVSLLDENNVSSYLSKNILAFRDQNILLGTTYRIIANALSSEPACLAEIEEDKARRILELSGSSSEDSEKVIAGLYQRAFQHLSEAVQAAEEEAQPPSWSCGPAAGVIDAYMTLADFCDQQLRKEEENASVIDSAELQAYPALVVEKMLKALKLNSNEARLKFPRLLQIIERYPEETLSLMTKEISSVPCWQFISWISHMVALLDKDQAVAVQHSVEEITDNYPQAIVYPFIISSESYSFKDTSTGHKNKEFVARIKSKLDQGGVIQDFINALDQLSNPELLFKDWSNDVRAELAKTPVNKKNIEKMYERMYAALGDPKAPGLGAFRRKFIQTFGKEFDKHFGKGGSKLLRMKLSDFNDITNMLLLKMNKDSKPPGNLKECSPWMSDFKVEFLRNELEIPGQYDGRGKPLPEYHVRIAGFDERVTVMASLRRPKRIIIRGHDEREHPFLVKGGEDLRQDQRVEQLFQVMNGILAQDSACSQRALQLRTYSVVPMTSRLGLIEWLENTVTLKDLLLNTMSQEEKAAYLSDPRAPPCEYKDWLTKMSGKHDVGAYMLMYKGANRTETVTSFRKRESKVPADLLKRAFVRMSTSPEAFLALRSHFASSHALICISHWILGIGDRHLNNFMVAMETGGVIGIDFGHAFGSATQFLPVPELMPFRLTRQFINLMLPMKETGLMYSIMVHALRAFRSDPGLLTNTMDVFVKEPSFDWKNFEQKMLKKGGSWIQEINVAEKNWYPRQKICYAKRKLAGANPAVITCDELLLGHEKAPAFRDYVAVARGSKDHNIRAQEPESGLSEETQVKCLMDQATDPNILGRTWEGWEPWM

[24] = target: T1, DNA-dependent protein kinase catalytic subunit; settings: LoVo, dose 1.0 µmol/L, time 17.0 hrs
[25] = test system: SW-620; experiment: Cell cycle arrest in human SW620 cells assessed as increase in G1-phase cell population at 1 umol/L measured after 16 hrs by propidium iodide staining based flow cytometry relative to control; settings: sw-620, 16 h, 1 µM

SMILES: O=c1cc(N2CCOCC2)oc2c(-c3cccc4c3sc3ccccc34)cccc12
- LD90 [1]: 2.8 Gy
- fold change (FC) [2]: 1.6
- viability at 16 h, 0.5 µM [3]: 97%
- Activity [4]: Toxic
- GI50 at 120 h [5]: 520 nM
- inhibition at 120 h, 1 µM [6]: 8%
- Activity [7]: 24%
- Cmax [8]: 1600 ng/mL
- AUC(0-t) [9]: 817 ng·h/mL
- CL/F [10]: 140 mL/min/kg
- AUC(0-t) [11]: 2500 ng·h/mL
- AUC(0-inf) [12]: 2530 ng·h/mL
- bioavailability [13]: 100%
- Kp at 0.5 h [14]: 2.2
- Kp at 1 h [15]: 3.2
- Kp at 1.5 h [16]: 3
- Kp at 4 h [17]: 6.2
- Kp at 1.5 h [18]: 14
- Kp at 4 h [19]: 1
- Kp at 4 h [20]: 5
- Kp at 0.5 h [21]: 3.2
- Kp at 1 h [22]: 3.2
- IC50 [23]: 14 nM
- LD90 [24]: 1 Gy
- Activity [25]: 15%
